From ChEMBL document CHEMBL1123470, “N-substituent modulation of opiate agonist/antagonist activity in resolved 3-methyl-3-(m-hydroxyphenyl)piperidines” (J Med Chem, 1986) come the findings set out here.

Structures can show the parent of a compound that is named as a salt. The source made the active and inactive calls. The calls are words filed in the database; no cut-off is given here.

Assay [1] deals with Mus musculus. Kind of assay: Compound was tested for analgesic potency using writhing test in mouse after sc administration of compound. In kind it is functional.
In assay [2] the target is T1, Delta-type opioid receptor (Rattus norvegicus, UniProt P33533). Kind of assay: Affinity against the Opioid receptor delta 1.
T1 sequence (P33533 whole entry): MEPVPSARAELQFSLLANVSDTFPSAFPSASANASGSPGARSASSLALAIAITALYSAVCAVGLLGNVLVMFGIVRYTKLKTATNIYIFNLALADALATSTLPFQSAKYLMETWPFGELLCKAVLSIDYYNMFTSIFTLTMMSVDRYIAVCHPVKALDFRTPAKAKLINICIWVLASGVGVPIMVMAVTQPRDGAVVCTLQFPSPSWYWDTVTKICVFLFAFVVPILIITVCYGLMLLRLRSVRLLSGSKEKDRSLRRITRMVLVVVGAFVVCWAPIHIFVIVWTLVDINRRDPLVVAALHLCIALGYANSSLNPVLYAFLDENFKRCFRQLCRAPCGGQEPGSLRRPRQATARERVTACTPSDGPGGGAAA
The test system of assay [3] is Mus musculus. The assay can be described thus: Compound was tested for narcotic antagonist potency using tail flick test in mouse after sc administration of compound. In kind it is functional. A general note: Thermal pain tests record how soon the animal reacts.
For assay [4], the target named is T2, Mu-type opioid receptor (Rattus norvegicus, UniProt P33535). Kind of assay: Mu2 opioid receptor affinity against the receptor site model site 2 (mu2) by using the curve-fitting program LIGAND.
T2 sequence (P33535 whole entry): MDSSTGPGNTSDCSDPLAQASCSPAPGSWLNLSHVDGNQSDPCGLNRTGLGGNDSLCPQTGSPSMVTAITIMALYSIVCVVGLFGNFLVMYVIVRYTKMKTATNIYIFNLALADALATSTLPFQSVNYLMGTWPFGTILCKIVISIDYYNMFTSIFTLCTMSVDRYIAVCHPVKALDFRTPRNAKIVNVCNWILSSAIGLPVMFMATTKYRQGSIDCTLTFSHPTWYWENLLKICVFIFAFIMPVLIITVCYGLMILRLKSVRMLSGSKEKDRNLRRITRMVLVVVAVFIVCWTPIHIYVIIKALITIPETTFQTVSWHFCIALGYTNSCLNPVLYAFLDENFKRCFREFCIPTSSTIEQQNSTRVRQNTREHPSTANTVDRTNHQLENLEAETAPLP
The target in assay [5] is Kappa-type opioid receptor (Rattus norvegicus, UniProt P34975). Kind of assay: Opioid receptor affinity against Opioid receptor kappa 1 by using the curve-fitting program LIGAND.
Kappa-type opioid receptor, sequence (P34975 whole entry): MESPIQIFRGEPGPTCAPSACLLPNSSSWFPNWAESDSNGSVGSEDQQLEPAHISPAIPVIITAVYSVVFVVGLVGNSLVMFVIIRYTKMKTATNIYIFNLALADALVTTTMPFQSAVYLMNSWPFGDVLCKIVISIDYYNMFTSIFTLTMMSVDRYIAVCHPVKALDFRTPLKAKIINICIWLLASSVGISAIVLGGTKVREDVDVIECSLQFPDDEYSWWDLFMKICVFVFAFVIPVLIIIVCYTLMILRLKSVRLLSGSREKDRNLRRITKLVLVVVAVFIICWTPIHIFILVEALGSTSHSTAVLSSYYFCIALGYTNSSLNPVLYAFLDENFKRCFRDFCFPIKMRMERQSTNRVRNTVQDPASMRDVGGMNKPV
Assay [6] has as its target T1, Delta-type opioid receptor. Kind of assay: Opioid receptor affinity against the Opioid receptor delta 1 by using the curve-fitting program LIGAND.
The target in the next assay is Opioid receptor (Rattus norvegicus, UniProt P33533+P34975+P33535). Kind of assay: Opioid receptor affinity against the receptor site model site 5 by using the curve-fitting program LIGAND. In kind it is protein assay.
The target in assay [7] is T2, Mu-type opioid receptor. Kind of assay: (§1) Opioid receptor mu 1 affinity against the receptor site model site 1 (mu1) by using the curve-fitting program LIGAND.
The test system of assay [8] is Mus musculus. The assay can be described thus: Compound was tested for narcotic antagonist potency using tail flick test in mouse after sc administration of compound; no significant antagonist activity up to dose of 240-300 umol/kg. In kind it is functional, organism-based.
The subject of assay [9] is Mus musculus. Kind of assay: Compound was tested for analgesic activity in mouse using mouse writhing test after sc administration of compound. In kind it is functional. A general note: An intraperitoneal irritant provokes the stretching counted in writhing tests.
Assay [10] has as its system Mus musculus. The assay can be described thus: Analgesic antagonistic activity in mice using morphine(56.07 umol/kg) induced Straub-tail test after sc administration. In kind it is functional. The gist of the method:
(§2)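 Mice got the test substance, N-allylnormorphine reference, or diluent sc, then immediately 56.07 µmol/kg morphine sulfate sc. The number of mice showing a Straub-tail reaction (tail raised above 45°) was recorded 15–25 min after treatment.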

Assay [11] has as its system Mus musculus. Kind of assay: Compound was tested for analgesic activity in mouse using mouse writhing test following subcutaneous administration. In kind it is functional.
Assay [12] deals with T2, Mu-type opioid receptor. Described as §1. In outline: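 Rat whole-brain homogenate, preincubated 37 °C 1 h, resuspended in Tris pH 7.7 (with 100 mM NaCl when appropriate) at 6.7 mg tissue/mL. […] Triplicate tubes, 25 °C 45 min, then filtration. Self- and cross-competition data were fitted together by multisite LIGAND analysis for site affinities. Values are averages of at least two experiments.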
The source holds these as a separate data set.

For assay [13], the system named is Mus musculus. Kind of assay: Compound was tested for narcotic antagonist potency using tail flick test in mouse following subcutaneous administration. Conditions: sc. In kind it is functional.
The subject of assay [14] is Mus musculus. The assay can be described thus: Compound was tested for narcotic antagonist potency using tail flick test in mouse after sc administration of compound; No significant antagonist activity up to dose of 240-300 umol/kg. In kind it is functional, organism-based.
Assay [15] deals with Mus musculus. The assay can be described thus: Analgesic antagonistic activity in mice using morphine(56.07 umol/kg) induced Straub-tail test after sc administration; No antagonist activity up to 846 umol/ kg. In kind it is functional, organism-based. The gist of the method: as §2
Setting [16] is: Mus musculus, sc, read-out: ED50.

`CC1(c2cccc(O)c2)CCCN(CC2CC2)C1` (single isomer, unassigned; (-)) [listing 1 of 2 here]: the ED50 in the assay on Mus musculus [1] (setting [16]) amounted to 12.2 µmol/kg.
In assay [2], `CCC1C2C(=O)c3ccc(O)cc3C1(C)CCN2CC1CC1` (stereo unspecified) displayed a Kd of 14 nM.
Consider `CC1(c2cccc(O)c2)CCCN(CCc2ccccc2)C1` (stereo in doubt; (+)-7d), for which the values for the ED50 with Mus musculus [3] and in the assay with Mus musculus [1] (setting [16]) were 13.1 µmol/kg and 11.5 µmol/kg, respectively. Also, the Kd amounted to 6.2 nM on Mu-type opioid receptor [4]; 179 nM in assay [5]; 0.588 µM in assay [6]; 26.3 µM on Opioid receptor; 5 nM at Mu-type opioid receptor [7].
`CC1(c2cccc(O)c2)CCCN(CC2CC2)C1` (single isomer, unassigned; (-)) [listing 2 of 2 here]: in the assay with Mus musculus [8], the ED50 entry was “inactive”.
With `Br.CN1CCCC(C)(c2cccc(O)c2)C1` (racemic), the ED50 in the assay on Mus musculus [9] came to 26.9 µmol/kg. The AD50 with Mus musculus [10] worked out at 18.17 µM/kg.
Take `C=CCN1CCCC(C)(c2cccc(O)c2)C1` (single isomer, unassigned; (-)) [listing 1 of 2 here]: the dissociation constant (Kd) came to 110 nM on Mu-type opioid receptor [4]; 370 nM in assay [5]; 4 µM in assay [6]; 1.72 µM at Opioid receptor; 24 nM on Mu-type opioid receptor [7]. The same compound yielded an ED50 in the assay with Mus musculus [1] of 14.34 µM/kg.
Regarding `CC1(c2cccc(O)c2)CCCN(CCc2ccccc2)C1` (single isomer, unassigned; (-)) [listing 1 of 2 here], the ED50 result in the assay on Mus musculus [8] was “inactive”.
Regarding `CN1CC[C@]23c4c5ccc(O)c4O[C@H]2[C@@H](O)C=C[C@H]3[C@H]1C5`, the ED50 in the assay on Mus musculus [11] (setting [16]) came to 0.81 µmol/kg.
Take `C=CCN1CC[C@]23c4c5ccc(O)c4O[C@H]2[C@@H](O)C=C[C@H]3[C@H]1C5.Cl` [NALORPHINE HYDROCHLORIDE]: in the assay on Mus musculus [11] (setting [16]), the ED50 was found to be 1.4 µmol/kg. The same compound gave an AD50 with Mus musculus [10] of 0.71 µM/kg.
In the case of `C=CCN1CCCC(C)(c2cccc(O)c2)C1` (single isomer, unassigned; (+)), the figures for the ED50 in the assay with Mus musculus [3] and with Mus musculus [1] were 112 µmol/kg and 160.94 µM/kg, respectively. In addition, the Kd was found to be 370 nM on Mu-type opioid receptor [4]; 100 nM at Mu-type opioid receptor [12]; 137 nM in assay [5]; 4 µM in assay [6]; 3.7 µM at Opioid receptor.
In turn, `C=CCN1CCCC(C)(c2cccc(O)c2)C1` (racemic) showed an ED50 in the assay on Mus musculus [9] of 418 µmol/kg. In the assay with Mus musculus [10], this compound gave an AD50 of 38.83 µM/kg.
On to `C=CCN1CC[C@]23c4c5ccc(O)c4O[C@H]2[C@@H](O)C=C[C@H]3[C@H]1C5` [NALORPHINE], for which the results for the ED50 with Mus musculus [11] and with Mus musculus [13] were 1.4 µM/kg and 2.04 µmol/kg, respectively.
`CN1CCCC(C)(c2cccc(O)c2)C1` (stereo in doubt; (-)-7a) [listing 1 of 2 here]: the Kd came out at 1170 nM on Mu-type opioid receptor [4]; 114 nM at Mu-type opioid receptor [12]; 625 nM in assay [5]; 30 µM in [6]; 8.33 µM at Opioid receptor. In addition, in the assay on Mus musculus [1] (setting [16]), the ED50 stood at 25.7 µmol/kg.
Turning to `CC1(c2cccc(O)c2)CCCN(CCc2ccccc2)C1` (single isomer, unassigned; (-)) [listing 2 of 2 here], the Kd stood at 130 nM on Mu-type opioid receptor [4]; 625 nM in assay [5]; 2.17 µM in assay [6]; 1.39 µM at Opioid receptor; 13 nM at Mu-type opioid receptor [7]. In addition, the ED50 with Mus musculus [1] was 18.38 µM/kg.
`CN1CCCC(C)(c2cccc(O)c2)C1` (stereo in doubt; (-)-7a) [listing 2 of 2 here]: the ED50 entry in the assay on Mus musculus [14] is “inactive”.
Regarding `CC1(c2cccc(O)c2)CCCN(CCc2ccccc2)C1` (racemic), the ED50 in the assay on Mus musculus [9] is 14.1 µmol/kg. The compound further returned an AD50 with Mus musculus [10] of 33.94 µM/kg.
Take `C=CCN1CCCC(C)(c2cccc(O)c2)C1` (single isomer, unassigned; (-)) [listing 2 of 2 here]: the ED50 entry in the assay on Mus musculus [8] is “inactive”.
Consider `CC1(c2cccc(O)c2)CCCN(CC2CC2)C1` (racemic), for which the ED50 in the assay on Mus musculus [9] came to 83.5 µmol/kg. Also, the AD50 in the assay on Mus musculus [10] was 7.5 µM/kg.
With `CCOC(=O)C1(c2ccccc2)CCN(C)CC1` [MEPERIDINE HYDROCHLORIDE], the AD50 entry in the assay with Mus musculus [15] is “inactive”. The ED50 in the assay with Mus musculus [9] worked out at 20.2 µmol/kg.
Turning to `CN1CCCC(C)(c2cccc(O)c2)C1` (stereo in doubt; (+)-7a), the ED50 with Mus musculus [3] was found to be 101 µmol/kg; with Mus musculus [1], 41.36 µM/kg. Moreover, the Kd was determined as 1000 nM on Mu-type opioid receptor [4]; 714 nM in assay [5]; 15.9 µM in assay [6]; 19.2 µM at Opioid receptor; 132 nM at Mu-type opioid receptor [7].
In the assay on Mus musculus [3], `CC1(c2cccc(O)c2)CCCN(CC2CC2)C1` (single isomer, unassigned; (+)) registered an ED50 of 139 µmol/kg.

What is called Kd is the equilibrium constant for the complex coming apart. The low end stands for higher affinity, the high end for lower affinity.
